Measurements as given in ChEMBL document CHEMBL4011629, “New Disubstituted Quindoline Derivatives Inhibiting Burkitt's Lymphoma Cell Proliferation by Impeding c-MYC Transcription” (J Med Chem, 2017).
The source made the active and inactive calls. No cut-off for these calls is given here.

Key:
Raji [1] = assay: Induction of apoptosis in human Raji cells assessed as downregulation of CDK4 expression after 12 hrs by Western blot method; type: functional, cell-based
Procedure, shortened: (§1)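 After compound exposure (12 h for cell-cycle and apoptosis markers), RAJI cells were lysed in 1% NP-40 buffer. Protein at 50 μg per lane was run on 3–12% SDS-PAGE and transferred to nitrocellulose. Blots were probed with primary antibodies (GAPDH as loading reference) and detected with an HRP secondary and enhanced chemiluminescence.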

Raji [2] = assay: Induction of apoptosis in human Raji cells assessed as late apoptotic cells at 1 uM after 12 hrs by Annexin V-FITC/propidium iodide staining based flow cytometry relative to control; type: functional
Procedure, shortened: (§2)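 RAJI cells exposed to compound or control medium for 12 or 48 h were washed in PBS and resuspended in binding buffer. They were stained with FITC annexin V and PI for 15 min in the dark, and fluorescence was measured by flow cytometry.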

Raji [3] = assay: Effect on NM23-H2 transcription level in human Raji cells up to 4 uM after 12 hrs by RT-PCR method; type: functional, cell-based
Raji [4] = assay: Induction of apoptosis in human Raji cells assessed as early apoptotic cells at 1 uM after 48 hrs by Annexin V-FITC/propidium iodide staining based flow cytometry (reference value: 1.8%); type: functional; procedure, shortened: as §2
CCRF-CEM = assay: Antiproliferative activity against human CCRF-CEM cells after 12 hrs by MTT assay; type: functional, cell-based
Procedure, shortened: (§3)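 RAJI, CCRF-CEM and U266B1 cells were seeded at 5 × 10^3 cells per well and exposed to compound for 12 h, with a DMSO vehicle control. MTT at 0.5 mg/mL was added for 4 h at 37 °C, then lysis solution overnight at 37 °C, and A570 was read. Assays were run in triplicate. IC50 was taken from the percentage survival relative to the negative control.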

U-266 = assay: Antiproliferative activity against human U266B1 cells after 12 hrs by MTT assay; type: functional, cell-based; details: U-266, 12 h; procedure, shortened: as §3
Raji [5] = assay: Cell cycle arrest in human Raji cells assessed as accumulation at G0/G1 phase after 12 hrs by propidium iodide staining based flow cytometry (reference value: 38.5%); type: functional
[6] = Selectivity ratio of Kd for 5'-FAM labeled duplex DNA (unknown origin) to Kd for 5'-FAM labeled c-Myc Pu27 G-quadruplex DNA (unknown origin)
Procedure, shortened: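 MST binding: FAM-Pu27 or FAM-duplex oligo at 10 μM in 10 mM Tris-HCl pH 7.4 with 150 mM KCl, annealed 95 °C 5 min, slow-cooled, held 4 °C overnight. Ligand titrated as a 12-point series, 0–20 μM for G4 or up to 200 μM for duplex. KD fitted with Hill model; three replicates.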

[7] = Binding affinity to 5'-FAM labeled c-Myc Pu27 G-quadruplex DNA (unknown origin) in presence of K+ ions by MST analysis
Procedure, shortened: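 The DNA was annealed at 95 °C for 5 min, slowly cooled and held at 4 °C overnight. Ligand was run as a 12-point series, 0–20 μM for Pu27 and up to 200 μM for duplex. MST was measured, and KD was fitted to a Hill model from three replicates.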

Homo sapiens [8] = species: Homo sapiens; assay: Stabilization of c-Myc G-quadruplex DNA in human Raji cells assessed as downregulation of c-Myc protein level after 6 hrs by Western blot method; type: cell-based
Procedure, shortened: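 Western blot of RAJI cells treated either with 1 μM for 6, 12, 24 and 48 h or with graded concentrations for 6 h. Lysed in 1% NP-40, 50 μg protein/lane on 3–12% SDS-PAGE, nitrocellulose, probed for c-MYC, NM23-H2, GAPDH loading control, HRP secondary with ECL; untreated control, three replicates.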

Homo sapiens [9] = species: Homo sapiens; assay: Stabilization of c-Myc G-quadruplex DNA in human Raji cells assessed as decrease in amplification of exon-1 after 12 hrs by RT-PCR method; type: cell-based
Procedure, shortened: (§4)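 Exon-specific assay: RAJI and CA46 cells exposed to various ligand concentrations for 12 h; total RNA (2 μg) reverse-transcribed with oligo dT18 and M-MLV (42 °C 1 h). c-MYC exon 1 and exon 2, NM23-H2 and β-actin amplified by real-time PCR, products run on 1% agarose; untreated cells as control; three repeats, two-tailed unpaired t test.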

Raji [10] = assay: Cell cycle arrest in human Raji cells assessed as accumulation at S phase after 6 hrs by propidium iodide staining based flow cytometry (reference value: 32.2%); type: functional
[11] = Drug uptake in human Raji cells at 1 uM after 6 hrs; type: ADME, cell-based
Raji [12] = assay: Induction of apoptosis in human Raji cells assessed as upregulation of p27 expression up to 4 uM after 12 hrs by Western blot method; type: functional, cell-based; procedure, shortened: as §1
Raji [13] = assay: Antiproliferative activity against human Raji cells after 48 hrs by MTT assay; type: functional, cell-based
Procedure, shortened: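 RAJI cells were seeded at 5 × 10^3 cells per well and treated for 48 h, with a DMSO-matched control. MTT at 0.5 mg/mL was added for 4 h at 37 °C, followed by overnight lysis at 37 °C and absorbance at 570 nm. Each assay was done in triplicate. IC50 came from the dose-dependent percentage survival versus the control.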

Raji [14] = assay: Induction of apoptosis in human Raji cells assessed as upregulation of cleaved PARP expression up to 4 uM after 12 hrs by Western blot method; type: functional, cell-based; procedure, shortened: as §1
Raji [15] = assay: Cell cycle arrest in human Raji cells assessed as accumulation at G2/M phase after 48 hrs by propidium iodide staining based flow cytometry (reference value: 24.4%); type: functional
Homo sapiens [16] = species: Homo sapiens; assay: Stabilization of c-Myc G-quadruplex DNA in human U266B1 cells assessed as downregulation of c-Myc mRNA level up to 4 uM after 12 hrs by RT-PCR method; type: cell-based
Procedure, shortened: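 RAJI, CCRF-CEM and U266B1 grown in RPMI 1640 with 10% fetal calf serum at 37 °C, plated at 1 × 10^6 cells/well overnight, then treated 12 h with 4, 2, 1 or 0.5 μM (DMSO control). RNA (2 μg) reverse-transcribed with oligo dT18/M-MLV; c-MYC, NM23-H2 and β-actin amplified by real-time PCR, checked on 1.5% agarose.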

Homo sapiens [17] = species: Homo sapiens; assay: Stabilization of c-Myc G-quadruplex DNA in human CA46 cells assessed as decrease in amplification of exon-1 up to 4 uM after 12 hrs by RT-PCR method; type: cell-based; procedure, shortened: as §4

IC50 (CCRF-CEM): 18.1 µM | Selectivity ratio [6]: 8 | Kd [7]: 1.3 µM | Drug uptake [11]: Active | IC50 (Raji [13]): 4.7 µM
Compound: CN(C)CCCNc1c2ccccc2nc2c1oc1ccc(OCC3CCN(C)CC3)cc12
Activity (Raji [1]): Dose-dependent effect | Activity (Raji [2]): 0.3% | Activity (Raji [3]): inactive | Activity (Raji [4]): 52.9% | IC50 (U-266): 23 µM | Activity (Raji [5]): 60.2% | Activity (Homo sapiens [8]): Dose-dependent effect | Activity (Homo sapiens [9]): Dose-dependent effect | Activity (Raji [10]): 18.1% | Activity (Raji [12]): Active | Activity (Raji [14]): Active | Activity (Raji [15]): 16.6% | Activity (Homo sapiens [16]): inactive | Activity (Homo sapiens [17]): Active
